Assay results reported in PMC6030701 (EMBO Reports, 2018).
Each block holds one molecule with its values, some of them ahead of it.

Assays:
MSP domain of MOSPD2 = target: T1, MSP domain of MOSPD2 (Homo sapiens, UniProt Q8NHP6); assay: Liposome aggregation; assay type: biochemical; conditions: DLS, 25°C
T1 sequence (Q8NHP6 282-490): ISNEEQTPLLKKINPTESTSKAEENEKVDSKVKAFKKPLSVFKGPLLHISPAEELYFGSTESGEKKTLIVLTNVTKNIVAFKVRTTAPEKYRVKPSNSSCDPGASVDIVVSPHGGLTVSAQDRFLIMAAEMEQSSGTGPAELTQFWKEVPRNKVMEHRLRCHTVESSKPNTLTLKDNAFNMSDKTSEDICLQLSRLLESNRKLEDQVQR

[1] = tested on: RD/LD mutant MSP domain of MOSPD2; assay: Liposome aggregation; assay type: biochemical; conditions: DLS, 25°C, FFAT peptide 380 nM, RD/LD mutant MSP 760 nM
SEC = target: the molecule itself; assay: SEC
STARD3 = assay: MSP domain pull-down, STARD3; assay type: binding; conditions: 6His MSP on NTA-Ni2+ resin, HeLa/STARD3 protein extract, Western blot
Outline: (§1)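 6His-tagged MSP domain (residues 282–490), from E. coli BL21 DE3 (1 mM IPTG, 20°C, 16 h), purified on Ni-NTA and by gel filtration. HeLa stable-line extract in PDB2 incubated 2.5 h, 4°C. Laemmli elution; blotted for STARD3, His, actin.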

STARD3 FA/YA = assay: MSP domain pull-down, STARD3 FA/YA mutant; assay type: binding; conditions: 6His MSP on NTA-Ni2+ resin, HeLa/STARD3 FA/YA protein extract, Western blot
Outline: as §1

size of liposome aggregates at end of kinetics (MSP domain of MOSPD2; FFAT peptide 380 nM, MSP MOSPD2 WT 760 nM): 479 ± 87 nm
size of free liposomes (MSP domain of MOSPD2; size distribution analysis): 97 ± 15 nm
Molecule: WCSGKGDMSDEDDENEFFDAPEIITMPENLGH [FFAT‐containing peptide]
liposome aggregation [1]: no aggregation was observed

B1: MSP domain and coiled‐coil of VAP‐A [8–212], wild type (domain or fragment, human, UniProt Q9P0L0 8-212, looked up)
chain: MAKHEQILVLDPPTDLKFKGPFTDVVTTNLKLRNPSDRKVCFKVKTTAPRRYCVRPNSGIIDPGSTVTVSVMLQPFDYDPNEKSKHKFMVQTIFAPPNTSDMEAVWKEAKPDELMDSKLRCVFEMPNENDKLNDMEPSKAVPLNASKQDGPMPKPHSVSLNDTETRKLMEECKRLQGEMMKLSEENRHLRDEGLRLRKVAHSDKP
stoichiometry N (SEC): 2

B2: wild‐type MSP domain of MOSPD2: recombinant MSP domain of MOSPD2 [282–490], expressed in E. coli (protein)
chain: T1 sequence (Q8NHP6 282-490)
modifications: left off: 6His, C-terminal, kept
interaction with STARD3 (STARD3): interacted specifically with STARD3
interaction with STARD3 FA/YA (STARD3 FA/YA): not with the STARD3 FA/YA mutant
